From publication PMC6102747 (Molecular Medicine Reports, 2018)
Read-outs that look alike come from different tables or passages of the source.

Experiments:
Slco1b2 = test: RT-qPCR mRNA expression in liver; assay type: in vivo, rats; details: vs control
OATP1B2 = test: Western blot protein expression in liver; assay type: in vivo, rats; details: vs control
Cyp3a1 [1] = assay type: in vivo, rats; details: vs control
[2] = Pharmacokinetics of CsA after intravenous administration; assay type: in vivo, Sprague-Dawley rats; details: rats, i.v. CsA 2.5 mg/kg, Q3GA 5 mg/kg i.v. 7 days
Pxr = assay type: in vivo, rats; details: vs control
Sult1a1 [3] = test: Western blot protein expression in small intestine and liver; assay type: in vivo, rats; details: vs control
Mdr1 = test: RT-qPCR mRNA expression in small intestine and liver; assay type: in vivo, rats; details: vs control
Summary of the method: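 Rats, 3 per group, dosed once daily for 7 days: phosphate buffer 5 ml/kg i.v., test compound 2.5/5/10 mg/kg i.v. in phosphate buffer, ketoconazole 75 mg/kg i.g. in olive oil, or verapamil 4 mg/kg i.g. in water. Olive oil 5 ml/kg gavaged 30 min after day-7 dose. Killed 24 h post-dose after overnight fast; liver and intestinal mucosa snap-frozen. qPCR: 40 cycles, 58°C annealing; 2−ΔΔCq.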

Slco2b1 = test: RT-qPCR mRNA expression in small intestine; assay type: in vivo, rats; details: vs control
Gstm1 [4] = test: RT-qPCR mRNA expression in liver; assay type: in vivo, rats; details: vs control
Ugt1a1 [5] = test: RT-qPCR mRNA expression in small intestine and liver; assay type: in vivo, rats; details: vs control
Mrp2 [6] = test: Western blot protein expression in small intestine and liver; assay type: in vivo, rats; details: vs control, P<0.001
Car [7] = test: RT-qPCR mRNA expression in small intestine and liver; assay type: in vivo, rats; details: vs control
Sult1a1 [8] = test: as above; assay type: in vivo, rats; details: vs control
Gstm1 [9] = test: Western blot protein expression in liver; assay type: in vivo, rats; details: vs control
Bcrp = test: RT-qPCR mRNA expression in small intestine and liver; assay type: in vivo, rats; details: vs control
Cyp3a1 [10] = test: as above; assay type: in vivo, rats; details: vs control
Mrp2 [11] = test: as above; assay type: in vivo, rats; details: vs control
Car [12] = test: Western blot protein expression in small intestine and liver; assay type: in vivo, rats; details: vs control
Ugt1a1 [13] = test: as above; assay type: in vivo, rats; details: vs control, P<0.001
Cyp3a2 = test: RT-qPCR mRNA expression in small intestine and liver; assay type: in vivo, rats; details: vs control
OATP2B1 = test: Western blot protein expression in small intestine; assay type: in vivo, rats; details: vs control
[14] = low-dose Q3GA 2.5 mg/kg i.v. 7 days, P<0.001
[15] = middle-dose Q3GA 5 mg/kg i.v. 7 days, P<0.01
[16] = high-dose Q3GA 10 mg/kg i.v. 7 days
[17] = middle-dose Q3GA 5 mg/kg i.v. 7 days
[18] = liver, high-dose Q3GA 10 mg/kg i.v. 7 days, P<0.01
[19] = liver, low-dose Q3GA 2.5 mg/kg i.v. 7 days, P<0.01
[20] = liver, middle-dose Q3GA 5 mg/kg i.v. 7 days, P<0.05
[21] = small intestine, high-dose Q3GA 10 mg/kg i.v. 7 days, P<0.001
[22] = small intestine, low-dose Q3GA 2.5 mg/kg i.v. 7 days, P<0.001
[23] = small intestine, middle-dose Q3GA 5 mg/kg i.v. 7 days, P<0.01
[24] = small intestine, high-dose Q3GA 10 mg/kg i.v. 7 days, P<0.01
[25] = small intestine, middle-dose Q3GA 5 mg/kg i.v. 7 days, P<0.05
[26] = liver, low-dose Q3GA 2.5 mg/kg i.v. 7 days, P<0.001
[27] = high-dose Q3GA 10 mg/kg i.v. 7 days, P<0.01
[28] = liver, high-dose Q3GA 10 mg/kg i.v. 7 days, P<0.05
[29] = liver, middle-dose Q3GA 5 mg/kg i.v. 7 days, P<0.01
[30] = liver, low-dose Q3GA 2.5 mg/kg i.v. 7 days
[31] = small intestine, high-dose Q3GA 10 mg/kg i.v. 7 days
[32] = small intestine, low-dose Q3GA 2.5 mg/kg i.v. 7 days
[33] = small intestine, middle-dose Q3GA 5 mg/kg i.v. 7 days
[34] = liver, middle-dose Q3GA 5 mg/kg i.v. 7 days, P<0.001
[35] = small intestine, high-dose Q3GA 10 mg/kg i.v. 7 days, P<0.05
[36] = liver, high-dose Q3GA 10 mg/kg i.v. 7 days
[37] = liver, high-dose Q3GA 10 mg/kg i.v. 7 days, not significant
[38] = liver, middle-dose Q3GA 5 mg/kg i.v. 7 days, not significant

O=c1c(O[C@@H]2O[C@H](CO)[C@@H](O)[C@H](O)[C@H]2O)c(-c2ccc(O)c(O)c2)oc2cc(O)cc(O)c12 [Q3GA, Quercetin-3-O-β-D-glucoside]
decrease in Slco1b2 mRNA expression (Slco1b2; high-dose Q3GA 10 mg/kg i.v. 7 days, P<0.001): 53.54% | decrease in Slco1b2 mRNA expression (Slco1b2; [14]): 68.06% | decrease in Slco1b2 mRNA expression (Slco1b2; [15]): 38.39% | decrease in OATP1B2 protein expression (OATP1B2; [16]): 33.73% | decrease in OATP1B2 protein expression (OATP1B2; low-dose Q3GA 2.5 mg/kg i.v. 7 days, P<0.01): 67.47% | decrease in OATP1B2 protein expression (OATP1B2; [17]): 26.52% | decrease in CYP3A1 protein expression (Cyp3a1 [1]; [18]): 52.99% | decrease in CYP3A1 protein expression (Cyp3a1 [1]; [19]): 57.66% | decrease in CYP3A1 protein expression (Cyp3a1 [1]; [20]): 43.95% | decrease in CYP3A1 protein expression (Cyp3a1 [1]; [21]): 62.95% | decrease in CYP3A1 protein expression (Cyp3a1 [1]; [22]): 75.25% | decrease in CYP3A1 protein expression (Cyp3a1 [1]; [23]): 39.22% | effect on blood concentration of CsA after intravenous injection of CsA [2]: not affected | increase in PXR protein expression (Pxr; [19]): 182.93% | increase in PXR protein expression (Pxr; [24]): 147.68% | increase in PXR protein expression (Pxr; [22]): 258.85% | increase in PXR protein expression (Pxr; [25]): 81.66% | decrease in SULT1A1 protein expression (Sult1a1 [3]; [19]): 75.89% | decrease in SULT1A1 protein expression (Sult1a1 [3]; [21]): 57.47% | decrease in SULT1A1 protein expression (Sult1a1 [3]; [22]): 75.44% | decrease in SULT1A1 protein expression (Sult1a1 [3]; [25]): 36.33% | decrease in Mdr1 mRNA expression (Mdr1; [18]): 47.32% | decrease in Mdr1 mRNA expression (Mdr1; [26]): 67.60% | decrease in Mdr1 mRNA expression (Mdr1; [20]): 45.09% | decrease in Mdr1 mRNA expression (Mdr1; [21]): 33.33% | decrease in Mdr1 mRNA expression (Mdr1; [22]): 47.47% | decrease in Mdr1 mRNA expression (Mdr1; small intestine, middle-dose Q3GA 5 mg/kg i.v. 7 days, P<0.001): 17.51% | decrease in Slco2b1 mRNA expression (Slco2b1; [27]): 39.57% | decrease in Slco2b1 mRNA expression (Slco2b1; [14]): 62.19% | decrease in Slco2b1 mRNA expression (Slco2b1; [17]): 20.49% | increase in Gstm1 mRNA expression (Gstm1 [4]; [16]): 75.09% | increase in Gstm1 mRNA expression (Gstm1 [4]; [14]): 248.40% | increase in Gstm1 mRNA expression (Gstm1 [4]; [17]): 85.41% | decrease in Ugt1a1 mRNA expression (Ugt1a1 [5]; [28]): 41.04% | decrease in Ugt1a1 mRNA expression (Ugt1a1 [5]; [26]): 76.13% | decrease in Ugt1a1 mRNA expression (Ugt1a1 [5]; [29]): 48.78% | decrease in Ugt1a1 mRNA expression (Ugt1a1 [5]; [21]): 37.83% | decrease in Ugt1a1 mRNA expression (Ugt1a1 [5]; [22]): 70.14% | decrease in Ugt1a1 mRNA expression (Ugt1a1 [5]; [25]): 24.08% | decrease in MRP2 protein expression (Mrp2 [6]; [30]): 70.70% | decrease in MRP2 protein expression (Mrp2 [6]; [31]): 50.84% | decrease in MRP2 protein expression (Mrp2 [6]; [32]): 75.95% | decrease in MRP2 protein expression (Mrp2 [6]; [33]): 42.60% | increase in Car mRNA expression (Car [7]; [18]): 74.60% | increase in Car mRNA expression (Car [7]; [26]): 224.76% | increase in Car mRNA expression (Car [7]; [34]): 98.73% | increase in Car mRNA expression (Car [7]; [35]): 117.54% | increase in Car mRNA expression (Car [7]; [22]): 265.44% | increase in Car mRNA expression (Car [7]; [25]): 99.57% | decrease in Sult1a1 mRNA expression (Sult1a1 [8]; [36]): 18.39% | decrease in Sult1a1 mRNA expression (Sult1a1 [8]; [26]): 58.06% | decrease in Sult1a1 mRNA expression (Sult1a1 [8]; [20]): 31.94% | decrease in Sult1a1 mRNA expression (Sult1a1 [8]; [24]): 52.02% | decrease in Sult1a1 mRNA expression (Sult1a1 [8]; [22]): 64.54% | decrease in Sult1a1 mRNA expression (Sult1a1 [8]; [25]): 33.80% | increase in GSTM1 protein expression (Gstm1 [9]; high-dose Q3GA 10 mg/kg i.v. 7 days, P<0.05): 229.75% | increase in GSTM1 protein expression (Gstm1 [9]; [14]): 417.29% | increase in GSTM1 protein expression (Gstm1 [9]; [17]): 159.37% | decrease in Bcrp mRNA expression (Bcrp; [37]): 29.23% | decrease in Bcrp mRNA expression (Bcrp; [19]): 56.15% | decrease in Bcrp mRNA expression (Bcrp; [38]): 29.23% | decrease in Bcrp mRNA expression (Bcrp; [24]): 43.68% | decrease in Bcrp mRNA expression (Bcrp; [22]): 63.83% | decrease in Bcrp mRNA expression (Bcrp; [25]): 27.52% | decrease in Cyp3a1 mRNA expression (Cyp3a1 [10]; [28]): 33.73% | decrease in Cyp3a1 mRNA expression (Cyp3a1 [10]; [26]): 65.14% | decrease in Cyp3a1 mRNA expression (Cyp3a1 [10]; [34]): 54.94% | decrease in Cyp3a1 mRNA expression (Cyp3a1 [10]; [35]): 43.57% | decrease in Cyp3a1 mRNA expression (Cyp3a1 [10]; [22]): 63.78% | decrease in Cyp3a1 mRNA expression (Cyp3a1 [10]; [33]): 26.08% | decrease in Mrp2 mRNA expression (Mrp2 [11]; [28]): 20.44% | decrease in Mrp2 mRNA expression (Mrp2 [11]; [26]): 68.86% | decrease in Mrp2 mRNA expression (Mrp2 [11]; [29]): 32.70% | decrease in Mrp2 mRNA expression (Mrp2 [11]; [24]): 28.66% | decrease in Mrp2 mRNA expression (Mrp2 [11]; [22]): 66.03% | decrease in Mrp2 mRNA expression (Mrp2 [11]; [23]): 34.53% | increase in CAR protein expression (Car [12]; [37]): 211.76% | increase in CAR protein expression (Car [12]; [19]): 456.37% | increase in CAR protein expression (Car [12]; [38]): 208.32% | increase in CAR protein expression (Car [12]; [24]): 91.07% | increase in CAR protein expression (Car [12]; [22]): 235.46% | increase in CAR protein expression (Car [12]; [23]): 78.59% | decrease in UGT1A1 protein expression (Ugt1a1 [13]; [36]): 49.63% | decrease in UGT1A1 protein expression (Ugt1a1 [13]; [30]): 71.06% | decrease in UGT1A1 protein expression (Ugt1a1 [13]; liver, middle-dose Q3GA 5 mg/kg i.v. 7 days): 38.05% | decrease in UGT1A1 protein expression (Ugt1a1 [13]; [31]): 46.57% | decrease in UGT1A1 protein expression (Ugt1a1 [13]; [32]): 76.81% | decrease in UGT1A1 protein expression (Ugt1a1 [13]; [33]): 36.26% | decrease in Cyp3a2 mRNA expression (Cyp3a2; [18]): 34.64% | decrease in Cyp3a2 mRNA expression (Cyp3a2; [26]): 64.68% | decrease in Cyp3a2 mRNA expression (Cyp3a2; [20]): 26.18% | decrease in Cyp3a2 mRNA expression (Cyp3a2; [21]): 39.36% | decrease in Cyp3a2 mRNA expression (Cyp3a2; [22]): 49.70% | decrease in Cyp3a2 mRNA expression (Cyp3a2; [33]): 17.93% | decrease in OATP2B1 protein expression (OATP2B1; [27]): 51.44% | decrease in OATP2B1 protein expression (OATP2B1; [14]): 86.44% | decrease in OATP2B1 protein expression (OATP2B1; [15]): 42.21%
